Molecules are shown by their SMILES. ≈ marks a conversion by molar mass, not a printed value.

In assay [1] the test system is Staphylococcus aureus. The experiment in a line: Antimicrobial activity against Panton-valentine leucocidin-positive community-acquired methicillin-resistant Staphylococcus aureus N4090440 infected in human THP-1 cells assessed as bacterial count per mg of cell protein at low extracellular compound concentration after 24 hrs. The assay is classed as functional. Summed up:
(§1)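 THP-1 human macrophages infected with S. aureus (postphagocytosis inoculum 1.5 × 10^6 to 3.0 × 10^6 CFU/mg cell protein), then incubated 24 h with increasing extracellular antibiotic concentrations. Change in log10 CFU/mg cell protein from the postphagocytosis inoculum, n = 3. Hill function fitted on log-transformed data. Low-concentration value (E0) and high-concentration value (Emax) are extrapolated. Where a pH is given, concentrations are expressed as multiples of the broth MIC at that pH.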

Assay [2] relates to Staphylococcus aureus. The experiment in a line: Antimicrobial activity against Panton-valentine leucocidin-positive community-acquired methicillin-resistant Staphylococcus aureus N4042228 infected in human THP-1 cells assessed as bacterial count per mg of cell protein at low extracellular compound concentration after 24 hrs. The assay is classed as functional. Summed up:
as §1

The subject of assay [3] is Staphylococcus aureus. The experiment in a line: Antimicrobial activity against Panton-valentine leucocidin-positive community-acquired methicillin-resistant Staphylococcus aureus N4042228 infected in human THP-1 cells assessed as change in bacterial count after 24 hrs. The assay is classed as functional, organism-based. The following applies: N4042228, THP-1, 24 h. Summed up: as §1

Assay [4] has as its system Staphylococcus aureus. The experiment in a line: Antimicrobial activity against Panton-valentine leucocidin-positive community-acquired methicillin-resistant Staphylococcus aureus STA 228 infected in human THP-1 cells assessed as bacterial count per mg of cell protein at low extracellular compound concentration after 24 hrs. It counts as functional. The gist of the method: as §1

Assay [5] deals with Staphylococcus aureus. The experiment in a line: Bacteriostatic activity against Panton-valentine leucocidin-positive community-acquired methicillin-resistant Staphylococcus aureus NRS192 infected in human THP-1 cells assessed as change in bacterial count after 24 hrs at pH 5.5. The assay is classed as functional. The gist of the method:
(§2)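 THP-1 macrophages infected as described previously, with a postphagocytosis inoculum of 1.5 × 10⁶ to 3.0 × 10⁶ CFU/mg cell protein. Cells were exposed 24 h to increasing extracellular antibiotic concentrations. Response is the change in log10 CFU/mg protein from the inoculum (n = 3), fitted to a Hill function. E0 and Emax were extrapolated to infinitely low and high concentrations. EC50 and static concentration (graphical interpolation) are expressed as multiples of the broth MIC at pH 5.5 or 7.4.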

Assay [6] deals with Staphylococcus aureus. The experiment in a line: Antimicrobial activity against Panton-valentine leucocidin-positive community-acquired methicillin-resistant Staphylococcus aureus N4090440 infected in human THP-1 cells assessed as bacterial count per mg of cell protein at low extracellular compound concentration after 24 hrs at pH 5.5. The assay is classed as functional. The following applies: pooled result: one value given for 6 cell lines, strains, targets or settings. The gist of the method:
as §1

Assay [7] deals with Staphylococcus aureus. The experiment in a line: Bacteriostatic activity against Panton-valentine leucocidin-positive community-acquired methicillin-resistant Staphylococcus aureus N4090440 infected in human THP-1 cells assessed as change in bacterial count after 24 hrs at pH 5.5. The assay is classed as functional. Summed up:
as §2

Assay [8] relates to Staphylococcus aureus. The experiment in a line: Antimicrobial activity against Panton-valentine leucocidin-positive community-acquired methicillin-resistant Staphylococcus aureus STA 228 infected in human THP-1 cells assessed as bacterial count per mg of cell protein at high extracellular compound concentration after 24 hrs at pH 5.5. The assay is classed as functional. Summed up: as §1

For assay [9], the system named is Staphylococcus aureus. The experiment in a line: Antimicrobial activity against methicillin-susceptible Staphylococcus aureus […] infected in human THP-1 cells assessed as bacterial count per mg of cell protein at high extracellular compound concentration after 24 hrs at pH 7.4. It counts as functional. The gist of the method: (§3)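 Human THP-1 macrophage-like cells were infected with S. aureus to a postphagocytosis inoculum of 1.5 × 10^6 to 3.0 × 10^6 CFU/mg cell protein. Cells were then exposed 24 h to increasing extracellular antibiotic concentrations. Response was the log10 CFU change per mg protein from the postphagocytosis inoculum, n = 3. A Hill function was fitted on log-transformed axes. E0 and Emax were extrapolated to infinitely low and high concentrations. Cs was read by graphical interpolation. Concentrations were expressed as multiples of the broth MIC at pH 5.5 or pH 7.4.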

Assay [10] deals with Staphylococcus aureus. The experiment in a line: Antimicrobial activity against methicillin-susceptible Staphylococcus aureus […] infected in human THP-1 cells assessed as change in bacterial count after 24 hrs at pH 7.4. The assay is classed as functional, organism-based. Conditions: THP-1, 24 h. Summed up: as §2
Assay [11] concerns Staphylococcus aureus. The experiment in a line: Bacteriostatic activity against hospital-acquired vancomycin-intermediate Staphylococcus aureus NRS18 infected in human THP-1 cells assessed as change in bacterial count after 24 hrs at pH 5.5. It counts as functional. The gist of the method:
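Human THP-1 macrophage-like cells were infected with S. aureus; the post-phagocytosis inoculum was 1.5 × 10^6 to 3.0 × 10^6 CFU/mg cell protein. Cells were exposed 24 h to increasing extracellular drug levels. Change in log10 CFU/mg protein from the inoculum was fitted to a Hill function (n = 3). Static concentration was read by graphical interpolation, as a multiple of the pH 5.5 broth MIC.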

The subject of assay [12] is Staphylococcus aureus. The experiment in a line: Antimicrobial activity against hospital-acquired vancomycin-resistant Staphylococcus aureus VRS1 infected in human THP-1 cells assessed as change in bacterial count after 24 hrs at pH 5.5. The assay is classed as functional, cell-based. Conditions: VRS1, THP-1, 24 h. Summed up:
as §2

The test system of assay [13] is Staphylococcus aureus. The experiment in a line: Antimicrobial activity against hospital-acquired methicillin-resistant Staphylococcus aureus ATCC 33591 infected in human THP-1 cells assessed as change in bacterial count after 24 hrs at pH 5.5. Conditions: ATCC 33591, THP-1, 24 h. The assay is classed as functional, organism-based. The gist of the method: as §2

In assay [14] the test system is Staphylococcus aureus. The experiment in a line: Antimicrobial activity against hospital-acquired vancomycin-intermediate Staphylococcus aureus NRS18 infected in human THP-1 cells assessed as bacterial count per mg of cell protein at high extracellular compound concentration after 24 hrs at pH 5.5. It counts as functional. Summed up: as §3
Assay [15] has as its system Staphylococcus aureus. The experiment in a line: Antimicrobial activity against methicillin-susceptible Staphylococcus aureus NRS52 infected in human THP-1 cells assessed as change in bacterial count after 24 hrs at pH 7.4. The assay is classed as functional, organism-based. The following applies: NRS52, THP-1, 24 h. The gist of the method: as §2
Assay [16] concerns Staphylococcus aureus. The experiment in a line: Bacteriostatic activity against methicillin-susceptible Staphylococcus aureus NRS52 infected in human THP-1 cells assessed as change in bacterial count after 24 hrs at pH 7.4. It counts as functional. Summed up:
as §3

Assay [17] concerns Staphylococcus aureus. The experiment in a line: Antimicrobial activity against hospital-acquired methicillin-resistant Staphylococcus aureus ATCC 33592 infected in human THP-1 cells assessed as change in bacterial count after 24 hrs at pH 7.4. The assay is classed as functional, organism-based. Conditions: ATCC 33592, THP-1, 24 h. Summed up:
as §2

Assay [18] concerns Staphylococcus aureus. The experiment in a line: Antimicrobial activity against Panton-valentine leucocidin-positive community-acquired methicillin-resistant Staphylococcus aureus STA 44 infected in human THP-1 cells assessed as change in bacterial count after 24 hrs at pH 7.4. Conditions: STA 44, THP-1, 24 h. It counts as functional, organism-based. Summed up: as §1
Assay [19] relates to Staphylococcus aureus. The experiment in a line: Antimicrobial activity against Panton-valentine leucocidin-positive community-acquired methicillin-resistant Staphylococcus aureus STA 228 infected in human THP-1 cells assessed as change in bacterial count after 24 hrs at pH 7.4. The assay is classed as functional, organism-based. The following applies: STA 228, THP-1, 24 h. Summed up:
as §1

The test system of assay [20] is Staphylococcus aureus. The experiment in a line: Bacteriostatic activity against methicillin-resistant Staphylococcus aureus ATCC 33591 infected in human keratinocytes assessed as change in bacterial count after 24 hrs. The assay is classed as functional. The gist of the method: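 Primary human skin keratinocytes were grown in defined keratinocyte serum-free medium, infected, then incubated 24 h with increasing extracellular drug concentrations. Response was the change in log10 CFU/mg cell protein versus the post-phagocytosis inoculum, fitted to a Hill equation with slope factor 1. Static concentration (mg/liter, total drug) was taken by graphical interpolation where CFU equalled the original inoculum.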

The test system of assay [21] is Staphylococcus aureus. The experiment in a line: Antimicrobial activity against methicillin-susceptible Staphylococcus aureus ATCC 11632 infected in human THP-1 cells assessed as change in bacterial count after 24 hrs. The assay is classed as functional, organism-based. The following applies: ATCC 11632, THP-1, 24 h. The gist of the method:
as §2

Consider `Nc1nc(/C(=N/O)C(=O)N[C@@H]2C(=O)N3C(C(=O)O)=C(/C=C4\CCN([C@@H]5CCNC5)C4=O)CS[C@H]23)ns1` [CEFTOBIPROLE], for which the log10cfu in [1] was 3.39; in assay [2] it was 3.45; in assay [4], 2.87; in assay [6], 2.78; in assay [8], -1.02; in [9], -1.04. In addition, the log10cfu in assay [14] was found to be 1.01. The EC50 was determined as 0.07 mg/L (≈ 0.131 µM) in assay [3]; 0.2 × MIC in assay [10]; 0.77 × MIC in assay [12]; 0.77 × MIC in [13]; 0.2 ×MIC in [15]; 0.28 ×MIC in assay [17]. In addition, the EC50 in [18] is 0.33 ×MIC; in assay [19], 0.33 ×MIC; in assay [21], 0.205 mg/L (≈ 0.383 µM). Moreover, the Activity was 1.45 × MIC in assay [5]; 1.45 × MIC in [7]; 1.97 × MIC in assay [11]; 0.6 ×MIC in [16]; 1.95 mg/L in assay [20].
